Laboratory results as given in ChEMBL document CHEMBL3124843, “Synthesis, cytostatic, antimicrobial, and anti-HCV activity of 6-substituted 7-(het)aryl-7-deazapurine ribonucleosides” (J Med Chem, 2014).
pEC50, pIC50: −log10 of the molar value. The source made the active and inactive calls. No rule for the calls is given here.

Columns and labels:
CCRF-CEM [1] = assay: Cell cycle arrest in human CCRF-CEM cells assessed as accumulation at S phase at IC50 after 24 hrs by propidium iodide staining-based flow cytometric analysis (reference value: 44.8%); assay type: functional
[2] = Antiproliferative activity against human HeLaS3 cells after 72 hrs by XTT assay; assay type: functional, cell-based; conditions: HeLa S3, 72 h
Procedure, shortened: (§1)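 Antiproliferative test on HL-60 promyelocytic leukemia and HeLa S3 cervical carcinoma cells growing in liquid suspension.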

CCRF-CEM [3] = assay: Cytostatic activity against human CCRF-CEM cells after 72 hrs by MTT assay; assay type: functional, cell-based
Procedure, shortened: (§2)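 IC50 is the concentration that cuts cell growth by 50%, read by quantitative metabolic MTT staining after a 3-day treatment. The resistant sublines were made by raising the concentration of the cytotoxic drug step by step. CEM-DNR-bulk (daunorubicin-selected) stably overexpresses mrp-1. K562-TAX (paclitaxel-selected) expresses only mdr-1. HCT116p53−/− carries null p53 alleles. BJ and MRC-5 are nonmalignant fibroblasts.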

Staphylococcus aureus [4] = assay: Antibacterial activity against Staphylococcus aureus CCM 3953 after 24 hrs; assay type: functional, organism-based
[5] = Cytotoxicity against human HuH7 cells infected with Hepatitis C virus subtype 2a; assay type: cell-based, Huh-7
CCRF-CEM [6] = assay: Cell cycle arrest in human CCRF-CEM cells assessed as accumulation at G2/M phase at IC50 after 24 hrs by propidium iodide staining-based flow cytometric analysis (reference value: 14.2%); assay type: functional
Escherichia coli [7] = assay: Antibacterial activity against multi-resistant Escherichia coli C/16702 after 24 hrs; assay type: functional, organism-based
Staphylococcus aureus [8] = assay: Antibacterial activity against methicillin-resistant Staphylococcus aureus MRSA 4591 after 24 hrs; assay type: functional, organism-based
Candida parapsilosis = assay: Antifungal activity against Candida parapsilosis after 48 hrs; assay type: functional, organism-based
CCRF-CEM [9] = assay: Inhibition of RNA synthesis in human CCRF-CEM cells assessed as BrU-positive cells at IC50 after 24 hrs by propidium iodide staining-based flow cytometric analysis (reference value: 43.3%); assay type: functional; design: scale not given: the % may be the effect or the level left
[10] = tested on: Staphylococcus haemolyticus; assay: Antibacterial activity against methicillin-resistant Staphylococcus haemolyticus A/16568 after 24 hrs; assay type: functional, organism-based
Pseudomonas aeruginosa [11] = assay: Antibacterial activity against multi-resistant Pseudomonas aeruginosa A/16575 after 24 hrs; assay type: functional, organism-based
CCRF-CEM [12] = assay: Mitotic arrest in human CCRF-CEM cells assessed as pH3Ser10-positive cells at IC50 after 24 hrs by propidium iodide staining-based flow cytometric analysis (reference value: 1.4%); assay type: functional
Enterococcus faecalis = assay: Antibacterial activity against Enterococcus faecalis CCM 4224 after 24 hrs; assay type: functional, organism-based
K562 [13] = assay: Cytostatic activity against paclitaxel-resistant human K562 cells after 72 hrs by MTT assay; assay type: functional, cell-based; conditions: K562, 72 h; procedure, shortened: as §2
[14] = Cytostatic activity against human CEM-DNR-bulk cells after 72 hrs by MTT assay; assay type: functional, cell-based; procedure, shortened: as §2
Hepatitis C virus [15] = assay: Antiviral activity against Hepatitis C virus subtype 2a infected in human HuH7 cells; assay type: functional, organism-based, Hepacivirus hominis; conditions: genotype 2a, Huh-7
[16] = Cytotoxicity against human HuH7 cells infected with Hepatitis C virus subtype 1b; assay type: cell-based, Huh-7
A549 = assay: Cytostatic activity against human A549 cells after 72 hrs by MTT assay; assay type: functional, cell-based; conditions: A549, 72 h; procedure, shortened: as §2
BJ = assay: Cytostatic activity against human BJ cells after 72 hrs by MTT assay; assay type: ADME, cell-based; procedure, shortened: as §2
CCRF-CEM [17] = assay: Cell cycle arrest in human CCRF-CEM cells assessed as accumulation at G1 phase at IC50 after 24 hrs by propidium iodide staining-based flow cytometric analysis (reference value: 41%); assay type: functional
Pichia kudriavzevii = assay: Antifungal activity against Candida crusei after 48 hrs; assay type: functional, organism-based
CCRF-CEM [18] = assay: Cell cycle arrest in human CCRF-CEM cells assessed as accumulation at sub-G1 phase at IC50 after 24 hrs by propidium iodide staining-based flow cytometric analysis (reference value: 9.6%); assay type: functional
CCRF-CEM [19] = assay: Inhibition of DNA synthesis in human CCRF-CEM cells assessed as BrdU-positive cells at IC50 after 24 hrs by propidium iodide staining-based flow cytometric analysis (reference value: 50.1%); assay type: functional; design: scale not given: the % may be the effect or the level left
K562 [20] = assay: Cytostatic activity against human K562 cells after 72 hrs by MTT assay; assay type: functional, cell-based; conditions: K562, 72 h; procedure, shortened: as §2
Escherichia coli [21] = assay: Antibacterial activity against Escherichia coli CCM 3954 after 24 hrs; assay type: functional, organism-based
Pseudomonas aeruginosa [22] = assay: Antibacterial activity against Pseudomonas aeruginosa CCM 3955 after 24 hrs; assay type: functional, organism-based
Candida albicans = assay: Antifungal activity against Candida albicans after 48 hrs; assay type: functional, organism-based
Candida tropicalis = assay: Antifungal activity against Candida tropicalis after 48 hrs; assay type: functional, organism-based
HCT-116 [23] = assay: Cytostatic activity against human HCT116 cells after 72 hrs by MTT assay; assay type: functional, cell-based; conditions: HCT-116, 72 h; procedure, shortened: as §2
Hepatitis C virus [24] = assay: Antiviral activity against Hepatitis C virus subtype 1b infected in human HuH7 cells; assay type: functional, organism-based, Hepacivirus hominis; conditions: genotype 1b, Huh-7
MRC5 = assay: Cytostatic activity against human MRC5 cells after 72 hrs by MTT assay; assay type: ADME, cell-based; conditions: MRC5, 72 h; procedure, shortened: as §2
HCT-116 [25] = assay: Cytostatic activity against p53-deficient human HCT116 cells after 72 hrs by MTT assay; assay type: functional, cell-based; conditions: HCT-116, 72 h; procedure, shortened: as §2
HepG2 = assay: Antiproliferative activity against human HepG2 cells after 72 hrs by XTT assay; assay type: functional, cell-based; conditions: HepG2, 72 h
HL-60 = assay: Antiproliferative activity against human HL60 cells after 72 hrs by XTT assay; assay type: functional, cell-based; conditions: HL-60, 72 h; procedure, shortened: as §1

SMILES | pIC50 [2] | pIC50 (CCRF-CEM [3]) | Activity (Staphylococcus aureus [4]) | CC50 [5] | Activity (CCRF-CEM [6]) | Activity (Escherichia coli [7]) | Activity (Staphylococcus aureus [8]) | Activity (Candida parapsilosis) | Activity (CCRF-CEM [9]) | Activity [10] | Activity (Pseudomonas aeruginosa [11]) | Activity (CCRF-CEM [12]) | Activity (Enterococcus faecalis) | pIC50 (K562 [13]) | pIC50 [14] | pEC50 (Hepatitis C virus [15]) | CC50 [16] | pIC50 (A549) | pIC50 (BJ) | Activity (Pichia kudriavzevii) | other results
Nc1ncnc2c1c(-c1cccs1)cn2[C@@H]1O[C@H](CO)[C@@H](O)[C@H]1O | 7.70 | 7.70 | inactive | > 44 µM | 10.1% | inactive | inactive | inactive | 15.2% | inactive | inactive | 1.4% | inactive | 7.70 | 6.77 | < 4.36 | > 44 µM | 7.40 | 4.18 | inactive | Activity (CCRF-CEM [1]): 39.2%; Activity (CCRF-CEM [17]): 50.6%; Activity (CCRF-CEM [18]): 18.6%; Activity (CCRF-CEM [19]): 52.4%; pIC50 (K562 [20]): 7.52; Activity (Escherichia coli [21]): inactive; Activity (Pseudomonas aeruginosa [22]): inactive; Activity (Candida albicans): inactive; Activity (Candida tropicalis): inactive; pIC50 (HCT-116 [23]): 8.00; pEC50 (Hepatitis C virus [24]): < 4.36; pIC50 (MRC5): 4.40
COc1ncnc2c1c(-c1cccs1)cn2[C@@H]1O[C@H](CO)[C@@H](O)[C@H]1O | 5.75 | 7.05 | inactive | > 44 µM | 9.8% | inactive | inactive | inactive | 0.1% | inactive | inactive | 1.1% | inactive | 5.21 | 4.92 | < 4.36 | > 44 µM | 5.31 | 4.20 | inactive | pIC50 (HCT-116 [25]): 6.36; pIC50 (HepG2): 4.86; Activity (CCRF-CEM [18]): 7.5%; pIC50 (K562 [20]): 7.15; Activity (Escherichia coli [21]): inactive; pIC50 (HL-60): 7.10; Activity (Pseudomonas aeruginosa [22]): inactive; Activity (Candida albicans): inactive; Activity (Candida tropicalis): inactive; pIC50 (HCT-116 [23]): 7.10; pEC50 (Hepatitis C virus [24]): 5.97; pIC50 (MRC5): 4.36
